A selection: hits, their analogues and other compounds. The true share with any hit is near 1.9%.
M4 PAM: positive allosteric modulators of human muscarinic M4 receptor; P08173; CHO-K1 hM4/Gqi5, Fluo-8 calcium fluorescence, ACh EC20; 0% = ACh EC20, 100% = maximal ACh; activation, % at 3 µM; 0.4% of 360,000 active; AID 624126;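 active = activation above its plate's cutoff, the mean activation of sample wells plus 3 SD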
M4 ag: CHRM4 agonism in calcium assay. CHO-K1 hM4/Gqi5, Fluo-8 calcium fluorescence; vehicle 0%, full acetylcholine response 100%. activation, % at 3 µM. 0.14% of 360,000 active. AID 624127;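 active = activation above the run mean over all test wells plus 3 SD, cut at about 32% in these data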;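 also: peak over basal fluorescence ratio per well then scaled between controls; 0% = DMSO wells and 100% = acetylcholine at EC100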
M5 antag: CHRM5 antagonism in calcium assay | P08912 | CHO-hM5 cells, Fluo-8 calcium fluorescence, ACh EC80 | inhibition, % at 3 µM | 0.59% of 360,000 active | AID 624040;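 active = inhibition above a per-plate cutoff, the mean of that plate's test compounds plus 3 SD, cut at about 27% in these data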;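 also: 0% = acetylcholine EC80 with DMSO and 100% = DMSO without agonist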
Target sequence (P08912 whole entry, looked up): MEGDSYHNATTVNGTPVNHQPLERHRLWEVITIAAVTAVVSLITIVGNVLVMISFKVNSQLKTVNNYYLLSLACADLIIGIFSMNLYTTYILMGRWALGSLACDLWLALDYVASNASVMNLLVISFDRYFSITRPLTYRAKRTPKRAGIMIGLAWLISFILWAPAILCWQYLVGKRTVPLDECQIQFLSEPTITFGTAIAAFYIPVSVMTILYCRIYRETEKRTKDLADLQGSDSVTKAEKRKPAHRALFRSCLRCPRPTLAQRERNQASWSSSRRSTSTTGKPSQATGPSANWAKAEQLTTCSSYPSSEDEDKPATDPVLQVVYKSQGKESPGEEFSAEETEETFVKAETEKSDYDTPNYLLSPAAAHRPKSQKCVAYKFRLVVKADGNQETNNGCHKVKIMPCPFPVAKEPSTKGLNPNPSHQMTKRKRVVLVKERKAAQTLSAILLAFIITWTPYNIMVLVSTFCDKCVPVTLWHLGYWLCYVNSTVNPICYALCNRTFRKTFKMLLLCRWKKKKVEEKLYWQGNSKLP
CHRM5 PAM: potentiates acetylcholine response at human M5 receptor; CHO-K1 hM5, Fluo-8 calcium, ACh EC20 PAM; 0% = ACh EC20, 100% = ACh EC100; activation, % at 3 µM; 0.3% of 360,000 active; AID 624038;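 active = activation above the run cutoff, the mean activation of all test compounds plus 3 SD, cut at about 18% in these data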
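Replicates: One well per compound, no replicates | System: Human M5 receptor in CHO-K1 cells | Benchmarks: Low control EC20 acetylcholine (0%), high control EC100 acetylcholine (100%) | Probe or stimulus: Acetylcholine, EC20 level | Times: Fluo-8 loading 80 min at 37 °C plus 30 min room temperature | Signal: Intracellular calcium via Fluo-8 fluorescence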
CHRM5 agonist: agonists of human muscarinic M5 receptor (CHRM5). P08912. CHO-K1 hM5 cells, Fluo-8 calcium fluorescence; 0% DMSO wells, 100% maximal acetylcholine response. AID 624037. 0.19% of 360,000 active. activation, % at 3 µM;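 active = activation above the run's mean over test compounds plus 3 SD, cut at about 23% in these data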;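 also: signal is peak over basal fluorescence ratio across the kinetic read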
CHRM4 antagonist: antagonists of human muscarinic M4 receptor (CHRM4) | P08173 | CHO-hM4 cells, ACh EC80, Fluo-8 calcium fluorescence | inhibition, % at 3 µM | 0.73% of 360,000 active | AID 624125;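 active = inhibition above its plate's cutoff, the mean inhibition of sample wells plus 3 SD, cut at about 27% in these data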;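 also: 0% = acetylcholine EC80 with DMSO and 100% = DMSO without agonist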
* hit, by the source's call.

SMILES	M4 PAM	M4 ag	M5 antag	CHRM5 PAM	CHRM5 agonist	CHRM4 antagonist
CCC(C)c1ccccc1NC(=O)c1cc(C)no1 (stereo unspecified)	0	0	2	-2	-2	-13
CN(C)Cc1ccccc1CCc1ccccc1	-14	1	30*	-29	-18	31*
CCN(CC)c1ccc(S(=O)(=O)N2CCOCC2)cc1NC(=O)CSc1nnc(N)s1	15	2	-5	11	-1	-5
CC(OC(=O)Cn1cnc2c1c(=O)n(C)c(=O)n2C)C(=O)NC1(C#N)CCCCC1 (stereo unspecified)	6	0	7	-3	1	-3
COCC(C)NS(=O)(=O)c1ccc(NC(=O)c2ccccn2)cc1 (stereo unspecified)	-6	1	30*	-18	-3	-9
CC(Oc1ccc(Cl)cc1Cl)C(=O)NNC(=O)c1ccncc1 (stereo unspecified)	0	2	8	4	-1	-11
COc1ccc(NC(=O)C(=O)NCCC2CCCCN2S(=O)(=O)c2ccc(F)cc2)cc1 (stereo unspecified)	-2	3	3	-4	-2	-6
Cc1nc(N)sc1C(=O)N/N=C/c1ccc([N+](=O)[O-])cc1	-5	1	12	0	-1	-7
Cc1ccc(NC(=O)C2CCC(CNC(=O)[C@@H]3Cc4ccccc4CN3)CC2)c(C)c1 (stereo partly specified)	1	0	15	-11	-11	-12
COCCNCC(=O)N1c2ccccc2Sc2ccccc21	-12	1	57*	-33	-21	31*
Cc1cc(C)c(NC(=O)CN2C(=O)NC3(CCCc4ccccc43)C2=O)c(Cl)c1 (stereo unspecified)	0	2	6	-4	2	-3
O=[N+]([O-])c1ccc(N2CCN(C(=S)NCc3ccc(Cl)cc3)CC2)cc1	-19	14	29*	-20	2	20
CN(C)S(=O)(=O)c1cccc(NC(=O)c2cc(-c3cccs3)nc3ccccc23)c1	-32	22	17	-18	4	31*
CN1CCC(=C2c3ccccc3C=Cc3ccccc32)CC1	-19	6	99*	-18	1	100*
Cc1ccsc1C(=O)N1CCN(S(=O)(=O)c2cccs2)CC1	0	2	6	0	-5	-4
CC(C)(C)c1ccc(C(=O)N2CCC2(C)C(=O)NCc2ccc3c(c2)OCO3)cc1 (stereo unspecified)	-1	3	3	-3	3	-3
Cc1ccc2nc(C)cc(C(=O)NC3CCCCCC3)c2c1	25*	2	-4	-7	5	-19
c1ccc2sc(-c3ccncc3)nc2c1	0	1	28*	32*	-3	-2
CCOc1cc(CNCCc2ccc(S(N)(=O)=O)cc2)ccc1OCc1ccccc1	-20	20	13	-16	-4	19
C=CC[C@@H](CC(=O)N[C@@H](CO)Cc1ccccc1)C(=O)N[C@H](C)COC(=O)[C@@H](CC=C)Cc1ccc(F)cc1	26*	2	5	5	3	5
Cc1cc(C(=O)Nc2ccc(S(=O)(=O)Nc3onc(C)c3C)cc2)c(C)o1	6	0	-11	6	3	-5
c1cnc2c(C3NCCc4c3[nH]c3ccccc43)cccc2c1 (stereo unspecified)	-14	3	8	-8	2	38*
OC(CC#CCN1CCCCC1)(c1ccccc1)c1ccccc1	-18	2	26	-30	-19	44*
N#CCCN(Cc1ccccc1)C(=S)Nc1ccccc1	21*	2	1	8	-4	-10
CCOc1ccc(NC(=O)CN(C)C(=O)c2cccnc2Sc2ccc(C)c(C)c2)cc1OCC	4	5	-2	22*	2	-7
SMILES	M4 PAM	M4 ag	M5 antag	CHRM5 PAM	CHRM5 agonist	CHRM4 antagonist
CCCCCCCCN1C(=O)[C@H](CC(=O)NCCCN2CCCC2=O)C[C@@]2(C(=O)OC)CCCCC=C12	2	3	1	-5	0	1
CC1(C)C(=O)C=CC(=O)C(C)(C)C(=O)C=CC(=O)C(C)(C)C2=CC=C(O2)C(C)(C)C(=O)C=CC1=O	4	4	15	-3	1	-5
CCCNC(=O)c1cc(C2CCCCN2C(=O)c2ccccc2)on1 (stereo unspecified)	5	0	0	-1	1	-8
Cc1cc(/C=C2/NC(=O)NC2=O)c(C)n1-c1ccccn1	6	1	-12	1	0	-9
Cc1ccnc(NS(=O)(=O)c2ccc(NS(=O)(=O)c3ccccc3)cc2)n1	7	1	-6	23*	1	6
O=C(CN1C(=O)c2ccccc2C1=O)Nc1cccc(S(=O)(=O)Nc2ccccc2Cl)c1	25*	4	-2	2	2	-2
O=C(c1ccco1)N1CCN(S(=O)(=O)c2cc(Cl)ccc2Cl)CC1	-4	2	-2	-3	0	-13
COc1cccc(OCc2cc(C(=O)N3CCN(C4CCCC4)CC3)no2)c1	-6	4	29*	-6	-8	1
COc1ccc(NC2=NCCC(=O)N2Cc2cccs2)cc1	-1	1	7	-3	-1	4
c1ccc(COc2ncnc3c2ncn3CCCN2CCN(Cc3cccc4ccccc34)CC2)cc1	-13	23	0	-6	-1	-13
Cc1cc(-c2ccccc2)n(-c2ccc(C(=O)N3CCN(c4ncccn4)CC3)cc2)n1	-8	11	5	-14	0	32*
O=C(/C=C/c1ccc(S(=O)(=O)NCc2ccco2)cc1)NCc1cccc(Cl)c1	-8	4	32*	-18	-9	4
O=C(O)c1cccc(N2C(=O)c3cccc4c(Cl)ccc(c34)C2=O)c1	7	2	-4	-2	-2	1
O=C(c1cccc(NS(=O)(=O)c2ccc(F)c(F)c2)c1)N1CCN(C(c2ccccc2)c2ccccc2)CC1	31*	2	9	-4	-2	-9
CC(C)(C)OC(=O)C[C@@H]1C/C=C\C[C@@H](CC(=O)NCCO)C(=O)NC[C@@H](c2ccccc2)OC1=O	4	1	2	5	5	3
CC(C)(OC(=O)c1ccc(F)cc1)c1cc2ccccc2c(=O)o1	8	-3	10	-4	-4	4
COc1cccc(NC(=S)NC(=O)Cc2ccc(Cl)cc2)c1	-5	29	12	1	36*	0
CN(Cc1cccc(Cl)c1Cl)C(=O)c1ccccc1SCC(=O)N1CCCC1	-12	16	9	-18	1	-12
C[C@H](CO)N1C[C@H](C)[C@@H](CN(C)S(=O)(=O)c2ccccc2F)Oc2ncc(C#Cc3cccnc3)cc2C1=O	-4	9	2	-2	0	-18
